MT1-MMP act inh: inhibitors of human MT1-MMP activation; HT1080 RFP-PRO-GFP cells, GFP/RFP ratio fluorescence, overnight; percent of plate control window, DMSO zero; GFP/RFP ratio change, % at 20 µM; actives 0.061% (n = 360,000);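 active = GFP/RFP ratio change of at least 30% with cell ATP level not reduced by more than half and red fluorescence within 50% of control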
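Assay system: RFP-PRO-GFP reporter HT1080 cells; read-out basis: GFP/RFP fluorescence ratio; benchmarks: DMSO wells and RFP-L50D-GFP cells; doses: 20 µM single dose, 1% DMSO; schedule: overnight cell settling, then overnight compound exposure, 37 °C, 5% CO2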
SKN-1 inh: blocks SKN-1 activity in C. elegans; actives 0.49% (n = 360,000); inhibition, % at 21.8 µM; AID 624304; C. elegans VP596 Pgst-4::GFP/RFP ratio, acrylamide-induced, 24 h;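 active = interference check ratio from 0.5 to 1.5 plus GFP to RFP signal ratio inhibition reaching or exceeding a fixed threshold, cut at about 30% in these data, passing the limit was not always enough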
PABP FP inh: blocks human PABP binding to poly(A) RNA; inhibition, % at 35 µM; AID 2014; P11940; fluorescence polarization; actives 1% (n = 290,000);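 also: calls also rest on retests at 20 µM and on dose response follow-up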
Target sequence (P11940 whole entry, looked up): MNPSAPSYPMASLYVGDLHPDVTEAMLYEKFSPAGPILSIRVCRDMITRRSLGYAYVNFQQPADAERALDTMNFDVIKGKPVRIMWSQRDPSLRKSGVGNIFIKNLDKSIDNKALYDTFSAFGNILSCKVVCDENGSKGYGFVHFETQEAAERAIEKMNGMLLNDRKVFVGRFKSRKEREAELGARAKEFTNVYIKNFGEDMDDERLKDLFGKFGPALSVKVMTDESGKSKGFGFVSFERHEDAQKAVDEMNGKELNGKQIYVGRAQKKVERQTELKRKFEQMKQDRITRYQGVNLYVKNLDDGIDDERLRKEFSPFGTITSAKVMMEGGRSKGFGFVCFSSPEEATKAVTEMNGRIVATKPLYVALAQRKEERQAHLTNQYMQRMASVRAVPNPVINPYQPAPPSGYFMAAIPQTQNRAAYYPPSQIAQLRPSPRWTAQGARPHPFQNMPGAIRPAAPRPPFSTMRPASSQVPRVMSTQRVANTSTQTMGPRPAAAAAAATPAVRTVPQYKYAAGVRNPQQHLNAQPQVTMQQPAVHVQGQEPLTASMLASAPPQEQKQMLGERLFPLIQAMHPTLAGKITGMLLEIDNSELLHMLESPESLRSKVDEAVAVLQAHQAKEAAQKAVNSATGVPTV
eIF4H inh: inhibitors of RNA binding by human eIF4H; Q15056; eIF4H fluorescence polarization binding assay; inhibition, % at 35 µM; actives 0.94% (n = 290,000);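 also: calls also rest on retests at 20 µM and on dose response follow-up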
MLLE-PAM2 inh: inhibitors of microRNA-mediated deadenylation, human PABP1 MLLE binding; P11940; GST-MLLE / FITC-PAM2 fluorescence polarization; inhibition, % at 20 µM; actives 0.36% (n = 360,000); in the data active = inhibition above about 35%, passing the limit was not always enough;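 also: plate controls were DMSO wells with GST-MLLE for no effect and wells lacking GST-MLLE protein for full effect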
An asterisk follows results filed as active. The list is not random: actives were taken first. Their share in the collection is about 1.7%. Unless noted, no rule for the calls is given here.

For O=C(NC(=S)Nc1ccc(CN2CCOCC2)cc1)c1ccc([N+](=O)[O-])cc1 the results were MT1-MMP act inh -2, SKN-1 inh 11, PABP FP inh -1, eIF4H inh -5 and MLLE-PAM2 inh 52*.
O=C(Nc1ccc(OC(F)F)c(Cl)c1)c1cccc(OC(F)F)c1 was read as MT1-MMP act inh 8, SKN-1 inh 44*, PABP FP inh -10, eIF4H inh -12 and MLLE-PAM2 inh 7.
Screening CCCCCc1c2c(cc(O)c1C(=O)O)OC(=O)c1c(cc(OC)cc1C(=O)CCCC)O2 returned MT1-MMP act inh 3, SKN-1 inh -3, PABP FP inh 25*, eIF4H inh 62 and MLLE-PAM2 inh -6.
C[C@H](O)[C@@H]1CN2CCc3c([nH]c4ccc(-c5ccc6c(c5)OCO6)cc34)[C@@H]2C[C@@H]1N(C)C(=O)NC1CCCCC1 was read as MT1-MMP act inh 6, SKN-1 inh 2 and MLLE-PAM2 inh -12.
For O=C(CSc1nnc(-c2ccc(OC(F)F)cc2)o1)NC(=O)NCc1ccco1 the results were MT1-MMP act inh 0, SKN-1 inh -1, PABP FP inh 31, eIF4H inh 66* and MLLE-PAM2 inh -129.
Oc1cccc(C=Nc2cccc3ccccc23)c1O was read as MT1-MMP act inh 15, SKN-1 inh -6, PABP FP inh 42*, eIF4H inh 65* and MLLE-PAM2 inh 35.
`CCCC(=O)NCCc1cc2cc(C)c(C)cc2[nH]c1=O` gave MT1-MMP act inh 6, SKN-1 inh 2, PABP FP inh 5, eIF4H inh -1 and MLLE-PAM2 inh 4.
For CCCCCC#CCC#CCC#CCC#CCCCC(=O)O the results were PABP FP inh 10 and eIF4H inh 85*.
Screening COC(=O)[C@@]1(Cc2ccc(F)cc2)[C@@H]2[C@@H](CC(=O)[C@H]2CC(=O)C(=O)N(C)C)CN1C(=O)c1ccccc1 returned MT1-MMP act inh 0, SKN-1 inh -12, PABP FP inh 118*, eIF4H inh 71* and MLLE-PAM2 inh -6.
`O=C1/C(=C/c2cccnc2)SC(=S)N1c1ccc(F)cc1` gave MT1-MMP act inh 5, SKN-1 inh 15, PABP FP inh -5, eIF4H inh 2 and MLLE-PAM2 inh 43*.
For Cc1ccc(C(=O)N2CCCC(N3CCN(c4cccc(C(F)(F)F)c4)CC3)C2)s1 (stereo not given) the results were MT1-MMP act inh -7, SKN-1 inh -5, PABP FP inh 2, eIF4H inh 2 and MLLE-PAM2 inh -8.
Screening CCN(CC)S(=O)(=O)c1cccc(-c2cn3cc(C)ccc3n2)c1 returned MT1-MMP act inh 10, SKN-1 inh 12, PABP FP inh 3, eIF4H inh 57* and MLLE-PAM2 inh 1.
Cc1cc(OCc2nc(-c3cccs3)no2)cc(C)c1Cl was read as MT1-MMP act inh -2, SKN-1 inh -1, PABP FP inh -4, eIF4H inh 2 and MLLE-PAM2 inh -1.
For Cc1cc(C(=O)COc2cccnc2[N+](=O)[O-])c(C)n1Cc1cccs1 the results were MT1-MMP act inh -13, SKN-1 inh -2, PABP FP inh -9, eIF4H inh 106* and MLLE-PAM2 inh 13.
`Cc1ccc(S(=O)(=O)Nc2ccc(O)c(Sc3ncn[nH]3)c2)cc1` gave MT1-MMP act inh 1, SKN-1 inh 2, PABP FP inh 4, eIF4H inh 4 and MLLE-PAM2 inh -2.
`Cc1oc2c(C)c(O)ccc2c(=O)c1-c1nncn1-c1ccccc1` gave MT1-MMP act inh -16, SKN-1 inh -10, PABP FP inh 22*, eIF4H inh inconclusive and MLLE-PAM2 inh -48.
Screening Cc1c(-c2nc(-c3cccnc3)no2)cccc1[N+](=O)[O-] returned MT1-MMP act inh 2, SKN-1 inh 42*, PABP FP inh 1, eIF4H inh 1 and MLLE-PAM2 inh 8.
For COc1ccc(OC)c(NC(=O)CSc2sc3c(O)cc(=O)[nH]c3c2C#N)c1 the results were MT1-MMP act inh 0, SKN-1 inh -6, PABP FP inh 23, eIF4H inh 18 and MLLE-PAM2 inh -21.
For COC(=O)c1c(NC(=S)NN2CCN(C)CC2)sc2c1CCC(C)C2 (stereo not given) the results were MT1-MMP act inh -9, SKN-1 inh 35*, PABP FP inh -3, eIF4H inh 3 and MLLE-PAM2 inh 22.
CCN1C[C@@H]2[C@@H]3C(=O)N(C)C(=O)[C@@H]3[C@](Cc3ccccc3)(C1=O)N2C(=O)c1ccc(C(C)(C)C)cc1 was read as MT1-MMP act inh 3, SKN-1 inh -12 and MLLE-PAM2 inh -10.
Screening Cc1n(-c2ccccc2)c2ccc(Cl)cc2[n+]1CCO returned MT1-MMP act inh -8, SKN-1 inh 1, PABP FP inh 64*, eIF4H inh 1 and MLLE-PAM2 inh -93.
For O=C(c1nc2ccc(Cl)cn2c1CNCCc1cnccn1)N1CCCCCCC1 the results were MT1-MMP act inh -2, SKN-1 inh 4, PABP FP inh 3, eIF4H inh 3 and MLLE-PAM2 inh -7.
For Fc1ccc(Nc2cccc3nccnc23)cc1 the results were MT1-MMP act inh 2, SKN-1 inh 45*, PABP FP inh 3, eIF4H inh -3 and MLLE-PAM2 inh 3.
COc1ccccc1OCCC(=O)O was read as MT1-MMP act inh 2, SKN-1 inh -1, PABP FP inh 60*, eIF4H inh active and MLLE-PAM2 inh -4.
For O=C(c1cccs1)c1ccc(-c2cccs2)s1 the results were MT1-MMP act inh -1, SKN-1 inh 62*, PABP FP inh 14, eIF4H inh -10 and MLLE-PAM2 inh -6.
O=C(Nc1cccc(-c2nc3cccnc3s2)c1)c1ccco1 was read as MT1-MMP act inh 3, SKN-1 inh 10, PABP FP inh 4, eIF4H inh 12 and MLLE-PAM2 inh 1.
For FC(F)(F)c1cnc(Oc2ccc(-c3nnco3)cc2)c(Cl)c1 the results were MT1-MMP act inh 1, SKN-1 inh 29, PABP FP inh 4, eIF4H inh 8 and MLLE-PAM2 inh -18.
`Cc1cc(OCCN2CCN(S(=O)(=O)c3ccccc3F)CC2)ccc1C(C)C` gave MT1-MMP act inh 2, SKN-1 inh 3 and MLLE-PAM2 inh -9.
`COC(=O)c1c(NC(=O)C2C3CCC(O3)C2C(=O)O)sc2c1CCCCCC2` (stereo not given) gave MT1-MMP act inh -3, SKN-1 inh 4, PABP FP inh 4, eIF4H inh -3 and MLLE-PAM2 inh 17.
Cc1cc(N(CC(=O)NC(C)C)S(C)(=O)=O)ccc1Br was read as MT1-MMP act inh 0, SKN-1 inh 5, PABP FP inh -4, eIF4H inh -6 and MLLE-PAM2 inh 4.
Screening CC(=O)Nc1ccc(SCCN2CC[C@@H](C(C)(C)C)CCC2=O)cc1 returned MT1-MMP act inh 3, SKN-1 inh 6 and MLLE-PAM2 inh 41*.
O=C(NCC1CCN(Cc2ccc(F)cc2)CC1)Nc1cc(F)ccc1F was read as MT1-MMP act inh -1, SKN-1 inh 17, PABP FP inh 6, eIF4H inh 9 and MLLE-PAM2 inh -9.
For O=C(CSc1ccc(-c2ccccn2)nn1)c1ccc([N+](=O)[O-])cc1 the results were MT1-MMP act inh 5, SKN-1 inh -6, PABP FP inh -15, eIF4H inh -4 and MLLE-PAM2 inh 26.
For CCC(C)(C)C(=O)Nc1ncc(S(=O)(=O)c2ccc([N+](=O)[O-])cc2)s1 the results were MT1-MMP act inh 2, SKN-1 inh 36*, PABP FP inh 6, eIF4H inh 0 and MLLE-PAM2 inh -69.

Bioassay records: PubChem, Sanford-Burnham Center for Chemical Genomics
